Reference: ChEMBL document CHEMBL1932986, “Synthesis and in vitro antimycobacterial activity of compounds derived from (R)- and (S)-2-amino-1-butanol - The crucial role of the configuration” (Eur J Med Chem, 2012)
In brackets after ≈: the same amount, converted by molar mass. Activity calls are given as the source filed them. The rule behind the calls is not given here.

How the values were obtained:
Assay type in all cases: functional
[1] = system: Penicillium chrysogenum; assay: Antifungal activity against Penicillium chrysogenum CECT 2802 at 50 mg/ml after 72 hrs by agar diffusion test; settings: for zone of inhibition at 50000 µg/mL: CECT 2802, 72 h, read-out: DIZ
Outline: (§1)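 Agar diffusion: yeasts grown on yeast peptone dextrose agar and fungi on potato dextrose agar. Wells are filled with […] of compound solution in DMSO at various concentrations, and the clear-zone diameter is measured. Bracketed values give the lowest concentration (mg/ml) that produces a zone >11 mm. A first screen is run at 50 mg/ml.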

[2] = system: Candida tropicalis; assay: Antifungal activity against Candida tropicalis ATCC 20336 at 50 mg/ml after 72 hrs by agar diffusion test; settings: for zone of inhibition at 50000 µg/mL: ATCC 20336, 72 h, read-out: DIZ; outline: as §1
[3] = system: Saccharomyces cerevisiae; assay: Antifungal activity against Saccharomyces cerevisiae ATCC 9763 at 50 mg/ml after 72 hrs by agar diffusion test; settings: for zone of inhibition at 50000 µg/mL: ATCC 9763, 72 h, read-out: DIZ; outline: as §1
[4] = system: Mycobacterium tuberculosis; assay: Antimycobacterial activity against Mycobacterium tuberculosis H37Rv after 45 days
Outline: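 Canetti proportion method. Compound in DMSO is added to Löwenstein–Jensen egg medium before coagulation (30 min, 85 °C), tested at three levels plus a lower one where needed. Tubes are inoculated with H37Rv at 10⁵ cells/ml and incubated 45 days at 37 °C. Colony counts versus drug-free control give percentage inhibition.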

[5] = system: Acinetobacter johnsonii; assay: Antibacterial activity against Acinetobacter johnsonii ATCC 17909 at 50 mg/ml after 24 hrs by agar diffusion test; settings: for zone of inhibition at 50000 µg/mL: ATCC 17909, 24 h, read-out: DIZ
Outline: (§2)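 Agar diffusion: wells in agar filled with […] DMSO solution of compound at various concentrations; diameter of clear zone around application point measured. Bacteria grown 24 h at 37 °C on nutrient agar. Compounds first screened at 50 mg/ml; those active then tested at lower concentrations. Bracketed value = lowest concentration (mg/ml) giving zone >11 mm, reported only if activity retained at ≤1.25 mg/ml.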

[6] = system: Staphylococcus aureus; assay: Antibacterial activity against Staphylococcus aureus NRRL B 313 at 50 mg/ml after 24 hrs by agar diffusion test; settings: for zone of inhibition at 50000 µg/mL: NRRL B 313, 24 h, read-out: DIZ
Outline: (§3)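 Agar diffusion: bacteria grown 24 h at 37 °C on nutrient agar. Wells in the agar are filled with […] of compound solution in DMSO at various concentrations. The diameter of the clear zone around the application point is measured. Bracketed values give the lowest concentration (mg/ml) that produces a zone >11 mm. A first screen is run at 50 mg/ml.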

[7] = system: Bacillus mycoides; assay: Antibacterial activity against Bacillus mycoides DSMZ 274 at 50 mg/ml after 24 hrs by agar diffusion test; settings: for zone of inhibition at 50000 µg/mL: DSMZ 274, 24 h, read-out: DIZ; outline: as §2
[8] = system: Micrococcus luteus; assay: Antibacterial activity against Micrococcus luteus ATCC 9631 at 50 mg/ml after 24 hrs by agar diffusion test; settings: for zone of inhibition at 50000 µg/mL: ATCC 9631, 24 h, read-out: DIZ; outline: as §2
[9] = system: Bacillus cereus; assay: Antibacterial activity against Bacillus cereus ATCC 11778 at 50 mg/ml after 24 hrs by agar diffusion test; settings: for zone of inhibition at 50000 µg/mL: ATCC 11778, 24 h, read-out: DIZ; outline: as §2
[10] = system: Micrococcus luteus; assay: Antibacterial activity against Sarcina lutea ATCC 9341 at 50 mg/ml after 24 hrs by agar diffusion test; settings: for zone of inhibition at 50000 µg/mL: ATCC 9341, 24 h, read-out: DIZ; outline: as §3
[11] = system: Bacillus; assay: Antibacterial activity against Bacillus idosus B 241 at 50 mg/ml after 24 hrs by agar diffusion test; settings: for zone of inhibition at 50000 µg/mL: B 241, 24 h, read-out: DIZ; outline: as §2
[12] = system: Priestia megaterium; assay: Antibacterial activity against Bacillus megaterium NRRL 1353895 at 50 mg/ml after 24 hrs by agar diffusion test; settings: for zone of inhibition at 50000 µg/mL: NRRL 1353895, 24 h, read-out: DIZ; outline: as §2
[13] = system: Escherichia coli; assay: Antibacterial activity against Escherichia coli ATCC 8739 at 50 mg/ml after 24 hrs by agar diffusion test; settings: for zone of inhibition at 50000 µg/mL: ATCC 8739, 24 h, read-out: DIZ; outline: as §2
[14] = system: Bacillus subtilis; assay: Antibacterial activity against Bacillus subtilis ATCC 6633 at 50 mg/ml after 24 hrs by agar diffusion test; settings: for zone of inhibition at 50000 µg/mL: ATCC 6633, 24 h, read-out: DIZ; outline: as §2

Row | SMILES | diameter of the inhibition zone (DIZ) [1] | diameter of the inhibition zone (DIZ) [2] | diameter of the inhibition zone (DIZ) [3] | MIC [4] [µM] | diameter of the inhibition zone (DIZ) [5] | zone of inhibition at 50000 µg/mL [6] [mm] | zone of inhibition at 50000 µg/mL [7] [mm] | zone of inhibition at 50000 µg/mL [8] [mm] | zone of inhibition at 50000 µg/mL [9] [mm] | diameter of the inhibition zone (DIZ) [10] | zone of inhibition at 50000 µg/mL [11] [mm] | diameter of the inhibition zone (DIZ) [12] | diameter of the inhibition zone (DIZ) [13] | diameter of the inhibition zone (DIZ) [14] | zone of inhibition at 50000 µg/mL [5] [mm] | zone of inhibition at 50000 µg/mL [10] [mm] | zone of inhibition at 50000 µg/mL [14] [mm] | diameter of the inhibition zone (DIZ) [6] | diameter of the inhibition zone (DIZ) [11] | zone of inhibition at 50000 µg/mL [12] [mm] | further results
1 | CC[C@H](CO)N(CC(=O)Nc1c(C)cccc1C)CC(=O)Nc1c(C)cccc1C | inactive | inactive | inactive | > 12.2 | inactive | 15 | 12 | 12 | 11 | inactive | 10 | inactive | inactive | inactive | – | – | – | – | – | – | –
2 | CC[C@H](CO)NCc1ccc(-n2ccnc2)cc1 | – | inactive | inactive | 20.4 (≈ 5 µg/mL) | – | 16 | 18 | 16 | 13 | – | 16 | inactive | inactive | – | 18 | 18 | 12 | – | – | – | zone of inhibition at 50000 µg/mL [1]: 12 mm
3 | CC[C@H](CO)NCc1ccc(CN[C@H](CC)CO)cc1 | inactive | inactive | inactive | 17.8 (≈ 5 µg/mL) | inactive | – | – | – | – | inactive | – | inactive | inactive | – | – | – | 10 | inactive | inactive | – | diameter of the inhibition zone (DIZ) [7]: inactive; diameter of the inhibition zone (DIZ) [8]: inactive; diameter of the inhibition zone (DIZ) [9]: inactive
4 | CC[C@H](CO)NCc1ccnc2ccccc12 | – | – | – | 21.7 (≈ 5 µg/mL) | – | 14 | 16 | 10 | 13 | – | 12 | – | – | – | 13 | 13 | 10 | – | – | 11 | zone of inhibition at 50000 µg/mL [1]: 20 mm; zone of inhibition at 50000 µg/mL [13]: 20 mm
5 | CC[C@H](CO)/N=C1\C[C@H]2CC[C@]1(C)C2(C)C | inactive | inactive | inactive | > 22.4 | inactive | – | 11 | – | – | inactive | – | – | inactive | inactive | – | – | – | inactive | inactive | 10 | diameter of the inhibition zone (DIZ) [8]: inactive; diameter of the inhibition zone (DIZ) [9]: inactive
6 | CC[C@H](CO)NCc1ccc2ccccc2c1 | – | – | – | > 21.8 | – | 19 | 17 | 19 | 14 | – | 19 | – | – | – | 17 | 17 | 19 | – | – | 17 | zone of inhibition at 50000 µg/mL [1]: 35 mm; zone of inhibition at 50000 µg/mL [2]: 10 mm; zone of inhibition at 50000 µg/mL [3]: 10 mm; zone of inhibition at 50000 µg/mL [13]: 22 mm
7 | CC[C@H](CO)NS(=O)(=O)c1ccc(NC(C)=O)cc1 | – | inactive | inactive | > 17.5 | inactive | – | – | – | – | inactive | – | inactive | inactive | inactive | – | – | – | inactive | inactive | – | diameter of the inhibition zone (DIZ) [7]: inactive; diameter of the inhibition zone (DIZ) [8]: inactive; diameter of the inhibition zone (DIZ) [9]: inactive
8 | CC[C@@H]1COc2cc3ccccc3c(=O)n21 | – | – | – | 23.2 (≈ 5 µg/mL) | – | 12 | 15 | 15 | 18 | – | 15 | – | – | inactive | 10 | 13 | – | – | – | 13 | zone of inhibition at 50000 µg/mL [1]: 35 mm; zone of inhibition at 50000 µg/mL [2]: 20 mm; zone of inhibition at 50000 µg/mL [3]: 11 mm; zone of inhibition at 50000 µg/mL [13]: 0 mm
9 | CC[C@H](CO)N1C(=O)c2cccc3c(Br)ccc(c23)C1=O | inactive | inactive | inactive | > 14.4 | inactive | – | – | – | – | – | – | inactive | – | inactive | – | – | – | inactive | inactive | – | diameter of the inhibition zone (DIZ) [7]: inactive; diameter of the inhibition zone (DIZ) [8]: inactive
10 | CC[C@H](CO)NC(=S)Nc1ccccc1 | – | – | – | > 22.3 | – | – | 12 | 12 | 14 | – | – | – | – | inactive | 12 | 12 | – | inactive | inactive | 13 | zone of inhibition at 50000 µg/mL [2]: 16 mm; zone of inhibition at 50000 µg/mL [3]: 15 mm; zone of inhibition at 50000 µg/mL [13]: 16 mm
11 | CC[C@H](CO)NCc1ccccc1OC | inactive | inactive | – | > 23.9 | – | 10 | 11 | 11 | 13 | – | 15 | – | inactive | – | 10 | – | 10 | – | – | 11 | zone of inhibition at 50000 µg/mL [3]: 16 mm
12 | CC[C@H](CO)N(Cc1cc2c(cc1Cl)OCO2)Cc1cc2c(cc1Cl)OCO2 | inactive | inactive | inactive | > 11.7 | inactive | – | – | – | – | – | – | – | inactive | inactive | – | 10 | – | inactive | inactive | 10 | diameter of the inhibition zone (DIZ) [7]: inactive; diameter of the inhibition zone (DIZ) [9]: inactive
13 | CC[C@H](CO)NC(=O)c1ccccc1Br | inactive | inactive | inactive | > 18.4 | inactive | – | – | – | – | inactive | – | inactive | – | inactive | – | – | – | inactive | inactive | – | diameter of the inhibition zone (DIZ) [7]: inactive; diameter of the inhibition zone (DIZ) [8]: inactive; diameter of the inhibition zone (DIZ) [9]: inactive
